Measured values as given in PMC5003403 (Clinical breast cancer, 2012).

How the values were obtained:
[1] = system: serum IGFBP-3 (IGF-binding protein 3); test: Serum IGFBP-3 levels; type: in vivo, human; settings: Day 7 (exemestane alone); mean ± SD; n 22
In short: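 Serum was taken at baseline, after 1 week of single-agent oral exemestane 25 mg daily (day 7), and at day 120 (±7). About 5 mL venous blood went into serum separator tubes, clotted for at least 30 min and was centrifuged at 3000 rpm for 10 min. Serum was frozen at −70°C until assay. Day differences were tested by repeated-measures ANOVA.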

[2] = type: in vivo; settings: human, plasma, oral, 25 mg
In short: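 Nine patients took oral 25 mg daily with food from day 1, adding intramuscular 250 mg fulvestrant from day 8 every 28 ± 5 days. Plasma was sampled over 24 h after the day-7 dose and again after about 120 ± 7 days of combination. Samples went into prechilled heparinised tubes on ice, spun at 1000–1200g for 10–15 min at 4°C and held at about −70°C. LC-MS/MS, LLOQ 0.1 ng/mL. Noncompartmental analysis: Cmax by inspection, AUC by linear trapezoid, t1/2 = 0.693/λz.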

[3] = system: serum IGF-1 (insulin-like growth factor 1); test: Serum IGF-1 levels; type: in vivo, human; settings: Day 7 (exemestane alone); mean ± SD; n 23

AUC(0-t) [2]: 61.7 ± 17.1 ng·h/mL
Cmax [2]: 20.1 ± 7.7 ng/mL
half-life [2]: 7.94 ± 1.32 h
Compound: C=C1C[C@@H]2[C@H](CC[C@]3(C)C(=O)CC[C@@H]23)[C@@]2(C)C=CC(=O)C=C12 [Exemestane]
IGFBP-3 serum level [1]: 5273 ± 1372 ng/mL
IGF-1 serum level [3]: 141 ± 55.1 ng/mL
